What is called IC50 is the midpoint of a concentration-inhibition curve. A low value points to higher potency. A word on the clearance: it is the rate of elimination divided by the concentration. In general, bioavailability refers to the share of a dose that reaches the circulation, judged against a reference dose that is usually intravenous. Broadly, the half-life is the time needed for the level to fall by half in the phase considered. High values mean slow loss, low ones fast loss.

From ChEMBL document CHEMBL1759894, “Synthesis and SAR investigations of novel 2-arylbenzimidazole derivatives as melanin-concentrating hormone receptor 1 (MCH-R1) antagonists” (Bioorg Med Chem Lett, 2011) come the findings set out here.

SMILES strings stand for the structures. Bounds are passed on as bounds.

Data set [1] concerns the target Melanin-concentrating hormone receptor 1 (Homo sapiens, UniProt Q99705). Nature of the data set: Displacement of Eu-labeled MCH from human MCH-R1 expressed in CHO by time-resolved fluorometric assay. In short, it runs like this: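 Competitive binding on membranes from CHO cells expressing human MCH-R1, with Eu-labeled MCH as tracer and time-resolved fluorometric read-out. IC50 values are means of at least two measurements.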

The nature of data set [2]: Plasma concentration in rat at 10 mg/kg, po at 3 hrs. Format: ADME, organism-based. The arrangement: dose 10 mg/kg, route oral. In a few lines: (§1)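 SD rats were given 10 mg/kg orally, and concentrations were measured 3 h after dosing. Values are means of n = 3 rats.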
Data set [3] can be described thus: Drug level in rat brain at 10 mg/kg, po at 3 hrs. The arrangement: dose 10 mg/kg, route oral. Format: ADME, organism-based. As to conditions: read-out: Drug uptake. In short, it runs like this: as §1
Data set [4] has as its system Rattus norvegicus. Nature of the data set: Volume of distribution at steady state in rat at 10 mg/kg, iv and po. Format: ADME, organism-based. The arrangement: dose 10 mg/kg, route oral. The following applies: in vivo. In short, it runs like this: (§2)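 Rats received 10 mg/kg by both intravenous and oral routes, n = 3.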
In data set [5] the target is Voltage-gated inwardly rectifying potassium channel KCNH2 (Homo sapiens, UniProt Q12809). Nature of the data set: Inhibition hERG by patch clamp method. A general note: hERG is a cardiac potassium channel; its block is linked to QT prolongation.
Data set [6] is described as follows: Clearance in rat at 10 mg/kg, iv. On the set-up: dose 10 mg/kg, route intravenous. Format: ADME, organism-based. As to conditions: in vivo. In short, it runs like this:
as §2

Data set [7] can be described thus: Metabolic stability in human liver microsomes after 30 mins. As to conditions: read-out: Stability. Format: ADME, Microsome. On the technique in general: Liver microsomes are vesicles of endoplasmic reticulum, rich in cytochrome P450 enzymes.
Data set [8] is described as follows: Oral bioavailability in rat at 10 mg/kg. The format is ADME, organism-based. As to conditions: in vivo. In short, it runs like this: as §2
A short description of data set [9]: Metabolic stability in rat liver microsomes after 30 mins. Format: ADME, Microsome. The following applies: read-out: Stability.
The nature of data set [10]: Half life in rat at 10 mg/kg, iv and po. Format: ADME, organism-based. The arrangement: dose 10 mg/kg, route oral. The following applies: in vivo. In short, it runs like this:
as §2

Chain of Melanin-concentrating hormone receptor 1 (Q99705 whole entry): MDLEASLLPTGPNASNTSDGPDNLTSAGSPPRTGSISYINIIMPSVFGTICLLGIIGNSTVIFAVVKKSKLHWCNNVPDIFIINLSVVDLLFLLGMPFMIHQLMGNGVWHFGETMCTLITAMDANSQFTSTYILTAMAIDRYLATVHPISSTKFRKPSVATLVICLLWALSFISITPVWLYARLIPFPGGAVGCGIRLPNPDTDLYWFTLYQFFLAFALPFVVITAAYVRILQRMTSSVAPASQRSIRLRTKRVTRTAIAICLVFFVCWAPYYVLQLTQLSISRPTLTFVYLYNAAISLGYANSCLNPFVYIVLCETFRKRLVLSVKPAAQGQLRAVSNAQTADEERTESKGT
Chain of Voltage-gated inwardly rectifying potassium channel KCNH2 (Q12809 whole entry): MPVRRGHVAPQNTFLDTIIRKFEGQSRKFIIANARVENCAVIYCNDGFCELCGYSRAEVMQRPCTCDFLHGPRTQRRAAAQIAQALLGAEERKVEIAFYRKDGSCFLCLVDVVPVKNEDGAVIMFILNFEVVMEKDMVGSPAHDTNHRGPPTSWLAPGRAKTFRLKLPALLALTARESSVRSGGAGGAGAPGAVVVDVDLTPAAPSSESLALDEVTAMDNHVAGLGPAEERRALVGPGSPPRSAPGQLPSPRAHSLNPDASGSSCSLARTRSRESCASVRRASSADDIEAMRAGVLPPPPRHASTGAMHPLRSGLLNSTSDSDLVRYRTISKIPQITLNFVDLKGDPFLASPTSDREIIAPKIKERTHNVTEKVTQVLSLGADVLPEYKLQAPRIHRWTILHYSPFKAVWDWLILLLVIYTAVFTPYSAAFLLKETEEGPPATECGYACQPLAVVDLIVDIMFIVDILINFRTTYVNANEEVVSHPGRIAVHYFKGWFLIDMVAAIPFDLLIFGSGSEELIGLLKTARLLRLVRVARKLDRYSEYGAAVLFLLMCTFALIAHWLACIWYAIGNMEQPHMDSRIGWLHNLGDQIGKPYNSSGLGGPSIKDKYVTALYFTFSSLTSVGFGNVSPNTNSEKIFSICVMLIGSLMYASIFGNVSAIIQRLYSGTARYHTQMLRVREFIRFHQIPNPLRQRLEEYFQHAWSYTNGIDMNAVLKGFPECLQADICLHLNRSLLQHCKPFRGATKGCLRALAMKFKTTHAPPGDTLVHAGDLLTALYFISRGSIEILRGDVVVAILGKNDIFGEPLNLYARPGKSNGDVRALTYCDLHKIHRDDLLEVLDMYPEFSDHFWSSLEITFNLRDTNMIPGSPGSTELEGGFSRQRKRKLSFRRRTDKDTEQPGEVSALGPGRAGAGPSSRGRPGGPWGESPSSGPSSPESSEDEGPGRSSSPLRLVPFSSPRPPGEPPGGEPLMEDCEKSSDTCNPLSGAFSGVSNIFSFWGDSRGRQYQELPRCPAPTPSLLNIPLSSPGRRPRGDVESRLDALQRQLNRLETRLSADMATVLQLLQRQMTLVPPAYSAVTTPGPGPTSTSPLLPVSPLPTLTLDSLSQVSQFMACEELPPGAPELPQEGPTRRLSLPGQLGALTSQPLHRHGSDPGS

Consider `CC(=O)Nc1cccc(C2CCN(CCn3c(-c4ccccc4)nc4ccccc43)CC2)c1`, for which the 50% inhibitory concentration (IC50) in data set [1] worked out at 10000 nM.

For the compound `CC(=O)Nc1cccc(C2CCN(CCCn3c(-c4ccc(Cl)cc4)nc4ccccc43)CC2)c1`, the concentration at 3 h stood at 420 ng/mL in data set [2] and 160 ng/g in [3]. In [4], this compound showed a Vdss of 6 L/kg. Besides, the IC50 in data set [5] is 3 nM. Also, the clearance in data set [6] turned out to be 28.3 mL/min/kg. Moreover, the values for the remaining at 0.5 h in data set [7] and in data set [9] were 97% and 98%, respectively. This compound showed a bioavailability in [8] of 99%. Further, the half-life in [10] is 4.3 h.

`CC(=O)Nc1cccc(C2CCN(CCCn3c(-c4ccccc4C(F)(F)F)nc4ccccc43)CC2)c1` came in with an IC50 in data set [1] of 50 nM.

Turning to `CC(=O)Nc1cccc(C2CCN(CCCn3c(-c4cccc(C(F)(F)F)c4)nc4ccccc43)CC2)c1`, in [1], the IC50 was 30 nM.

Take `CCc1ccc(-c2nc3ccccc3n2CCCN2CCC(c3cccc(NC(C)=O)c3)CC2)cc1`: the IC50 in data set [1] is 32 nM.

`CC(=O)Nc1cccc(C2CCN(CCCn3c(-c4ccc(C(C)C)cc4)nc4ccccc43)CC2)c1`: the IC50 in data set [1] is 60 nM.

Turning to `CC(=O)Nc1ccccc1C1CCN(CCCn2c(-c3ccc(Cl)cc3)nc3ccccc32)CC1`, the IC50 in data set [1] is > 6000 nM.

Turning to `CC(=O)Nc1ccc(C2CCN(CCCn3c(-c4ccc(Cl)cc4)nc4ccccc43)CC2)cc1`, in data set [1], the half-maximal inhibitory concentration (IC50) was determined as 5380 nM.

In turn, `Cc1ccc(C(=O)Nc2cccc(C3CCN(CCCn4c(-c5ccc(Cl)cc5)nc5ccccc54)CC3)c2)cc1` had an IC50 in data set [1] of 300 nM.
